Screens (PubChem)
OX1R antag-1 = blocks the human orexin 1 receptor; O43613; OX1R-expressing cells, FRET antagonist read-out; inhibition, % at 6.6 µM; hit rate 1.8% among 330,000; in the data active means inhibition mostly above about 38%, no sharp cut-off; inactive means mostly below about 40%;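 further: 0% = agonist challenge alone and 100% = reference antagonist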
Target sequence (O43613 whole entry, looked up): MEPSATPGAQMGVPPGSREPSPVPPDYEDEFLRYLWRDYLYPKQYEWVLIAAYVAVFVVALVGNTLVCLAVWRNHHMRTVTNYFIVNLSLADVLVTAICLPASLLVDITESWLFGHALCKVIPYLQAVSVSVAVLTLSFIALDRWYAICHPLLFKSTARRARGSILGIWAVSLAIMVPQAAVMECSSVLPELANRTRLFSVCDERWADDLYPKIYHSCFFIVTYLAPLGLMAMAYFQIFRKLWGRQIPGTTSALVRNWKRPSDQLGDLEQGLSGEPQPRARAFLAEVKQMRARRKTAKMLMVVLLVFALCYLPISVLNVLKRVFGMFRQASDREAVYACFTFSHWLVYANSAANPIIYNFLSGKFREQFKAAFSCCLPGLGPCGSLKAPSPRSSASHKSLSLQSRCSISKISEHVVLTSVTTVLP
CHO parental Ca = signal in parental CHO cells, OX1R antagonist counter-screen. parental CHO-K1, ATP-induced calcium, Fluo-8 fluorescence. inhibition, % at 5.6 µM. hit rate 0.63% among 330,000. AID 463079;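 active means inhibition above that plate's mean sample inhibition plus 3 SD, cut at about 26% in these data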;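 further: 0% = ATP-challenged DMSO wells and 100% = DMSO wells without ATP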
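Material: parental CHO cells / Compound: single nominal dose of 5.6 µM per compound / Signal: Fluo-8 fluorescence / Replicates: singlicate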
TAAR1 antag = antagonists of human TAAR1 | CHO RD-HGA16 TAAR1, Fluo-8 calcium fluorescence, antagonist | inhibition, % at 3 µM | hit rate 1.5% among 360,000 | AID 624466;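 active means inhibition above a per-plate cutoff, the mean inhibition of test compounds on that plate plus 3 SD, cut at about 49% in these data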;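 further: 0% = DMSO plus EC80 beta-PEA response and 100% = DMSO alone without agonist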
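Material: RD-HGA16 CHO cells with stable hTAAR1 and Gα16; Dosing: single nominal final test compound concentration of 3 µM; Schedule: seeding 17-24 h prior, 75-min 37 °C, 30-min RT dye loading; Detection: kinetic Fluo-8 calcium fluorescence measurement; Measure: % inhibition from peak post-agonist over basal fluorescence ratio; Benchmarks: vehicle and agonist controls.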
GPR7 antag = human neuropeptides B/W receptor 1 antagonism | P48145 | GPR7-expressing cells, fluorescence antagonist assay | inhibition, % at 4.4 µM | hit rate 1.1% among 290,000 | AID 1861; in the data active means inhibition above about 16%, passing the limit was not always enough;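 further: cells stimulated with the agonist NPW; 0% = agonist with vehicle and 100% = vehicle without agonist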
OX1R antag-2 = blocks the human orexin 1 receptor. O43613. inhibition, % at 5 µM. hit rate 0.43% among 330,000. CHO/OX1R cells, Fluo-8 calcium fluorescence, orexin A. AID 434989;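 active means inhibition above its plate's threshold, mean inhibition of all tested compounds on the plate plus 3 SD, cut at about 37% in these data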;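 further: 0% = orexin A challenge wells and 100% = SB-334867-A antagonist wells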
TAAR1 ag = human TAAR1 agonism; Q96RJ0; CHO RD-HGA16 TAAR1, Fluo-8 calcium fluorescence; vehicle wells 0%, saturating PEA agonist 100%; activation, % at 3 µM; hit rate 0.99% among 360,000; AID 624467;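 active means activation above the mean activation of all test compounds in the run plus 3 SD, cut at about 38% in these data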
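System: CHO-derived RD-HGA16 cells with stable Gα16 and human TAAR1 / Times: 17-24 h plating, Fluo-8 75 min 37 °C, 30 min RT / Technique: calcium-sensitive Fluo-8 signal, excitation 470-495, emission 515-575 nm / Measure: % activation relative to PEA EC100 response / Benchmarks: DMSO and PEA EC100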
* marks the source's active call; other numbers are inactive results; nt = no result given. Most compounds without a hit are left out; they make up all but 4.6% or so of the library.

SMILES	OX1R antag-1	CHO parental Ca	TAAR1 antag	GPR7 antag	OX1R antag-2	TAAR1 ag
CCOc1ccc(NC(=O)CS(=O)CC(=O)Nc2cccnc2)cc1 (stereo unspecified)	5	0	-17	-7	-1	2
CCn1nnnc1NCc1cccc(Cl)c1	13	-12	3	-12	-15	2
C#CCOCCOCCOCCNc1nc(N2CCN(C(=O)CCCCCCCCCCNC(=O)Cn3cc(C[C@@H](C)O)nn3)CC2)nc(N2CCN(C(=O)CCCCCCCCCCNC(=O)[C@H](CO)n3cc(CCCSC)nn3)CC2)n1	-12	-2	49*	nt	11	3
Cc1ccccc1S(=O)(=O)Oc1ccccc1C(=O)Oc1ccccc1	30	39*	21	-4	27	10
COc1ccc(C(C(=O)NC(C)(C)C)n2c(-c3ccc(=O)[nH]c3)nc3ccccc32)cc1 (stereo unspecified)	nt	nt	-23	nt	nt	-1
COc1cc2c(cc1OC)CN(C(=O)CN(C)S(=O)(=O)c1ccc(NC(C)=O)cc1)CC2	15	-3	18	-4	-17	-1
O=C(CCc1nnc(C2CCCCC2)o1)NCCCOc1cccnc1	7	-4	-12	-9	2	5
COc1cc(CN2CCN(Cc3ccc(C)cc3)C(CCO)C2)ccc1O (stereo unspecified)	5	2	17	1	-3	2
O=C(Nc1ccc2nc3n(c(=O)c2c1)CCCC3)c1cc([N+](=O)[O-])ccc1F	52*	8	nt	13	-4	nt
COc1cccc(CNS(=O)(=O)c2ccc3c(c2)CCN3C(=O)C2CC2)c1	19	-8	17	-1	-7	8
CCn1c(O)c(N=NC(=O)CNC(=O)/C=C/c2ccco2)c2ccccc21	36*	-9	-9	-1	-7	7
O=C(CN(C1CC1)S(=O)(=O)c1ccc(S(=O)(=O)NC2CCCCC2)cc1)Nc1ccccc1	nt	nt	38	5	nt	38*
CN(Cc1ccccc1)C(=O)c1ccc(Nc2nc(C(N)Cc3ccccc3)cs2)nc1 (stereo unspecified)	nt	nt	45	nt	nt	45*
CCn1c2ccccc2c2cc(NC(=O)c3ccc(Br)o3)ccc21	85*	-7	5	19	48*	1
CC(C)Oc1cccc(-c2cc(C(=O)N3CCN(c4ncccn4)CC3)c3ccccc3n2)c1	15	-3	52*	1	-17	33
NC(=O)C1(N2CCCCC2)CCN(C(=O)c2ccccc2)CC1	10	-13	-7	0	-16	1
CC(=O)c1c(O)cc2c3c1OC(C)(C)C1CCC(C)(CC31)O2 (stereo unspecified)	nt	nt	52*	nt	nt	8
CCOc1ccc(CC(=N)C2=C(O)CC(C)(C)CC2=O)cc1OCC	27	-6	-3	-10	-16	-1
Cc1c(C(=O)OCC(=O)N(C)Cc2ccccc2)oc2ccccc12	60*	-12	-21	nt	26	9
COc1ccc(/C=N/OC(=O)Nc2ccccc2OC)cc1	30	-9	3	9	-6	0
Cc1ccc(NC(=O)CSc2nnc(-c3ccco3)n2N)cc1F	12	-22	-33	-4	-30	41*
O=[N+]([O-])c1c(Nc2ccccn2)cc(Cl)c2nonc12	45*	-2	-3	-5	3	-2
COc1ccc(CCNC(=O)c2oc3ccccc3c2C)cc1	16	-26	9	nt	-29	4
C=C(C(=O)c1ccccc1)C(c1ccccc1)C(C)C(=O)c1ccccc1 (stereo unspecified)	16	41*	0	-16	-22	1
Cc1ccc(-c2nc(CN(C)Cc3ccc4nccnc4c3)c(C)o2)s1	0	-5	-9	-4	-2	1
SMILES	OX1R antag-1	CHO parental Ca	TAAR1 antag	GPR7 antag	OX1R antag-2	TAAR1 ag
CN(C)c1cccc(C(=O)NNC(=S)NC2CCCC2)c1	3	2	10	-10	2	2
Clc1nnc(N/N=C/c2ccccc2)c2ccccc12	14	-30	7	-11	-11	11
CN(C)S(=O)(=O)c1cccc(NC(=O)CSc2ncnc3ccccc23)c1	24	29*	16	-5	2	6
COC(=O)c1ccc(NC(=O)Nc2ccc(F)cc2F)cc1	26	2	-2	12	-31	17
O=c1[nH]c(CSc2cccc[n+]2[O-])nc2ccccc12	7	-13	-22	-12	-23	5
NS(=O)(=O)c1ccc(N/N=C/c2ccc(O)cc2O)c([N+](=O)[O-])c1	20	1	10	1	4	3
CC(C)N1CCc2c(sc(NC(=O)c3ccc([N+](=O)[O-])o3)c2C(N)=O)C1	93*	-11	-12	1	-9	-1
O/N=C(\c1ccc(Cl)cc1)c1cc2ccccc2o1	13	33*	34	-1	-10	-1
CC(c1ccco1)N(C(=O)c1ccccc1NS(=O)(=O)c1cccc([N+](=O)[O-])c1)c1ccccn1 (stereo unspecified)	63*	0	nt	-13	-31	nt
CCC(=O)Nc1ccc(NC(=O)c2oc3ccccc3c2C)cc1	47*	-10	-2	-15	-14	14
COc1ccc(C(C(=O)NCC2CCCO2)N(C(=O)CNC(=O)c2cccs2)c2ccc(NC(C)=O)cc2)cc1OC (stereo unspecified)	17	-7	4	-14	-21	0
Cc1noc(C)c1C(=O)OCC(=O)N1CCc2ccccc21	3	-4	1	nt	-2	-2
O=C(NCc1cc(Cl)cc(Cl)c1)c1ccc2nc(COCCO)[nH]c2c1	nt	nt	-13	nt	nt	0
Cc1c(-c2ccc(O)cc2)nc2nc(-c3ccccc3)c(-c3ccccc3)nn12	27	90*	nt	-8	99*	nt
O=c1c(/C=N/O)c(Nc2ccccc2)nc2ccccn12	73*	0	-31	-12	9	1
O=C(Nc1ccccc1)N(Cc1ccccc1)C1=NCCS1	12	-8	5	0	-2	40*
O=C(O)c1ccc(Nc2ccc3nonc3c2[N+](=O)[O-])cc1	57*	-7	-2	-9	9	5
CC(=O)OC1OCCOC1NC(=S)NCc1ccco1 (stereo unspecified)	-8	6	-17	-8	-13	2
Cc1ccc(Oc2nnc(-c3cccs3)c3ccccc23)cc1C	6	40*	-2	1	-6	-1
COc1ccc(/C=C2\SC(=O)N(CCNC(=O)Cc3coc4cc(C)ccc34)C2=O)cc1OC	54*	-32	18	-22	6	-1
COc1cc(NC(=O)c2nccn2C)cc(C(=O)Nc2cccc(C(F)(F)F)c2)c1	19	-1	-5	nt	6	2
CC(=O)N(C1=C(Cl)C(=O)c2ccccc2C1=O)C1CCCCC1	71*	38*	40	-19	22	42*
COc1ccc(CCNC(=O)c2cccc(C(=O)NCCc3ccc(OC)cc3)n2)cc1	9	-26	54*	nt	-24	7
Cc1ccc(OCCCC(=O)N(C)CC(=O)Nc2ccccc2Br)cc1	12	-21	-13	nt	-17	0
COc1ccc2cc(C(=O)N3CCOCC3)sc(=O)c2c1OC	42	-6	-3	-8	-18	1
